Results from ChEMBL document CHEMBL2150950, “Effect of 4-aryl-2-methyl-5-nitro-1,4-dihydropyridine-3-carboxylates on the guinea pig papillary muscle and isolated human vena saphena magna that is used for coronary artery bypass grafting” (2011).
Active and inactive are the calls of the source. The rule behind the calls is not given here.

What was measured:
[1] = Ionotropic effect in guinea pig ventricle papillary muscles assessed as lengthening of 50% repolarized cardiac action potential duration time at 10^-7 M by microelectrode technique relative to untreated control (reference value: 132 to 176 APD50 ms); assay type: functional, Cavia porcellus, Papillary muscle
[2] = Ionotropic effect in guinea pig ventricle papillary muscles assessed as lengthening of 50% repolarized cardiac action potential duration time at 10^-4 M by microelectrode technique relative to untreated control (reference value: 132 to 176 APD50 ms); assay type: functional, Cavia porcellus, Papillary muscle
[3] = Ionotropic effect in guinea pig ventricle papillary muscles assessed as lengthening of 10% repolarized cardiac action potential duration time at 10^-6 M by microelectrode technique relative to untreated control (reference value: 37 to 47 APD10 ms); assay type: functional, Cavia porcellus, Papillary muscle
[4] = Ionotropic effect in guinea pig right ventricle papillary muscles assessed as contraction force at 10^-4 M by force transduction assay relative to untreated control (reference value: 100%); assay type: functional, Cavia porcellus, Papillary muscle
[5] = Ionotropic effect in guinea pig right ventricle papillary muscles assessed as contraction force at 10^-7 M by force transduction assay relative to untreated control (reference value: 100%); assay type: functional, Cavia porcellus, Papillary muscle
[6] = Ionotropic effect in guinea pig ventricle papillary muscles assessed as lengthening of 25% repolarized cardiac action potential duration time at 10^-4 M by microelectrode technique relative to untreated control (reference value: 84 to 104 APD25 ms); assay type: functional, Cavia porcellus, Papillary muscle
[7] = Ionotropic effect in guinea pig ventricle papillary muscles assessed as lengthening of 10% repolarized cardiac action potential duration time at 10^-4 M by microelectrode technique relative to untreated control (reference value: 37 to 47 APD10 ms); assay type: functional, Cavia porcellus, Papillary muscle
[8] = Ionotropic effect in guinea pig ventricle papillary muscles assessed as lengthening of 25% repolarized cardiac action potential duration time at 10^-7 M by microelectrode technique relative to untreated control (reference value: 84 to 104 APD25 ms); assay type: functional, Cavia porcellus, Papillary muscle
[9] = Ionotropic effect in guinea pig ventricle papillary muscles assessed as lengthening of 25% repolarized cardiac action potential duration time at 10^-5 M by microelectrode technique relative to untreated control (reference value: 84 to 104 APD25 ms); assay type: functional, Cavia porcellus, Papillary muscle
[10] = Ionotropic effect in guinea pig ventricle papillary muscles assessed as lengthening of 90% repolarized cardiac action potential duration time at 10^-5 M by microelectrode technique relative to untreated control (reference value: 132 to 176 APD50 ms); assay type: functional, Cavia porcellus, Papillary muscle
[11] = Ionotropic effect in guinea pig right ventricle papillary muscles assessed as contraction force at 10^-5 M by force transduction assay relative to untreated control (reference value: 100%); assay type: functional, Cavia porcellus, Papillary muscle
[12] = Ionotropic effect in guinea pig ventricle papillary muscles assessed as lengthening of 25% repolarized cardiac action potential duration time at 10^-6 M by microelectrode technique relative to untreated control (reference value: 84 to 104 APD25 ms); assay type: functional, Cavia porcellus, Papillary muscle
[13] = Ionotropic effect in guinea pig ventricle papillary muscles assessed as lengthening of 50% repolarized cardiac action potential duration time at 10^-6 M by microelectrode technique relative to untreated control (reference value: 132 to 176 APD50 ms); assay type: functional, Cavia porcellus, Papillary muscle
[14] = Ionotropic effect in guinea pig ventricle papillary muscles assessed as lengthening of 10% repolarized cardiac action potential duration time at 10^-7 M by microelectrode technique relative to untreated control (reference value: 37 to 47 APD10 ms); assay type: functional, Cavia porcellus, Papillary muscle
[15] = Ionotropic effect in guinea pig ventricle papillary muscles assessed as lengthening of 90% repolarized cardiac action potential duration time at 10^-4 M by microelectrode technique relative to untreated control (reference value: 132 to 176 APD50 ms); assay type: functional, Cavia porcellus, Papillary muscle
[16] = Ionotropic effect in guinea pig ventricle papillary muscles assessed as lengthening of 50% repolarized cardiac action potential duration time at 10^-5 M by microelectrode technique relative to untreated control (reference value: 132 to 176 APD50 ms); assay type: functional, Cavia porcellus, Papillary muscle
[17] = Ionotropic effect in guinea pig right ventricle papillary muscles assessed as contraction force at 10^-6 M by force transduction assay relative to untreated control (reference value: 100%); assay type: functional, Cavia porcellus, Papillary muscle
[18] = Ionotropic effect in guinea pig ventricle papillary muscles assessed as lengthening of […] cardiac action potential duration time at 10^-5 M by microelectrode technique relative to untreated control (reference value: 37 to 47 […] ms); assay type: functional, Cavia porcellus, Papillary muscle
[19] = Ionotropic effect in guinea pig ventricle papillary muscles assessed as lengthening of 90% repolarized cardiac action potential duration time at 10^-6 M by microelectrode technique relative to untreated control (reference value: 132 to 176 APD50 ms); assay type: functional, Cavia porcellus, Papillary muscle
[20] = Ionotropic effect in guinea pig ventricle papillary muscles assessed as lengthening of 90% repolarized cardiac action potential duration time at 10^-7 M by microelectrode technique relative to untreated control (reference value: 132 to 176 APD50 ms); assay type: functional, Cavia porcellus, Papillary muscle
[21] = Vasodilatory activity in human vena saphena magna assessed as reduction in phenylephrine-induced smooth muscle contraction at 100 uM relative to baseline contraction; assay type: functional; design: scale not given: the % may be the effect or the level left
In short: (§1)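 Saphenous vein rings came from 37 CABG patients. They were bathed in Tyrode's solution (mM: NaCl 137, KCl 5.4, CaCl2 1.8, MgCl2 0.9, Tris HCl 10, glucose 5; pH 7.4), equilibrated 45–60 min and washed every 15 min. Rings were precontracted with 10^-4 M phenylephrine, then given cumulative test agent at 10^-7 to 10^-4 M. Isometric relaxation was recorded, as means ± SE.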

[22] = Vasodilatory activity in human vena saphena magna assessed as reduction in phenylephrine-induced smooth muscle contraction at 0.1 uM; assay type: functional; design: scale not given: the % may be the effect or the level left; in short: as §1
[23] = Vasodilatory activity in human vena saphena magna assessed as relaxation of phenylephrine-induced smooth muscle contraction at 10^-7 to 10^-4 M; assay type: functional; in short: as §1

Row | Structure (SMILES) | Time [1] [ms] | Time [2] [ms] | Time [3] [ms] | Activity [4] [%] | Activity [5] [%] | Time [6] [ms] | Time [7] [ms] | Time [8] [ms] | Time [9] [ms] | Time [10] [ms] | Activity [11] [%] | Time [12] [ms] | Time [13] [ms] | Time [14] [ms] | Time [15] [ms] | Time [16] [ms] | Activity [17] [%] | Time [18] [ms] | Time [19] [ms] | Time [20] [ms] | further results
1 | COC(=O)C1=C(C)NC=C([N+](=O)[O-])C1c1ccccc1C(F)(F)F (stereo unspecified) | 138 | 156.5 | 38.5 | 97.8 | 101 | 111.3 | 47 | 92.5 | 103.2 | 175.5 | 103 | 91.4 | 140.5 | 40 | 184 | 149.8 | 98.5 | 44.7 | 172 | 171.5 | –
2 | CCOC(=O)C1=C(C)NC2=C(C(=O)OC2)C1c1ccccc1OC(F)F (stereo unspecified) | – | – | – | – | – | – | – | – | – | – | – | – | – | – | – | – | – | – | – | – | Activity [21]: 19%; Activity [22]: 50%; Activity [23]: Active
3 | COC(=O)C1=C(C)NC=C([N+](=O)[O-])C1c1ccccc1OC(F)F (stereo unspecified) | 153 | 178 | 35 | 92.8 | 78.85 | 112.6 | 39.5 | 90.6 | 111.6 | 217 | 90.3 | 93.7 | 161 | 36 | 220 | 177 | 73.5 | 39.5 | 202 | 190 | –
4 | COC(=O)C1=C(C)NC(C)=C([N+](=O)[O-])C1c1ccccc1C(F)(F)F (stereo unspecified) | 135.6 | 133.8 | 42 | 176 | 123 | 89 | 42.7 | 92.7 | 85.1 | 217 | 175 | 91 | 133.8 | 44.5 | 223.5 | 129 | 155 | 41 | 218.2 | 220 | Activity [21]: 19%; Activity [22]: 50%; Activity [23]: Active
5 | CCCOCCOC(=O)C1=C(C)NC=C([N+](=O)[O-])C1c1ccc(C(F)(F)F)cc1 (stereo unspecified) | 136.6 | 158.7 | 36 | 73 | 89.5 | 101 | 38.2 | 91 | 103.3 | 188 | 81 | 96 | 149.6 | 35 | 189.6 | 161.2 | 83.7 | 37.5 | 180 | 166.7 | –
6 | COC(=O)C1=C(C)NC(C)=C([N+](=O)[O-])C1c1ccccc1OC(F)F (stereo unspecified) | 144.8 | 148.5 | 54.5 | 111 | 114.4 | 109.2 | 53.8 | 101.7 | 110.8 | 175 | 108.3 | 110.3 | 149 | 51.3 | 176.7 | 147 | 112.6 | 55.3 | 178.3 | 178.3 | –
